Experimental data published in ChEMBL document CHEMBL5058577, “EUbOPEN Chemogenomics Library 2 (Multiplex)” (2022).

Tested on: Fibroblast
Experiment: Multiplex assay against human fibroblast
Assay type: toxicity, cell-based
Outline: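 Values for tubulin, mitochondrial-mass and membrane-permeability phenotypes are per cents of cells with healthy nuclei. These cells were identified by CellPathfinder machine-learning gating of live cells that had been stained at seeding with Hoechst33342, BioTracker Green Microtubule Cytoskeleton Dye, MitoTracker Red and Annexin V Alexa Fluor 680 and imaged on a CQ1 microscope at 37°C and 5% CO2 after compound addition. The gating first set Hoechst high-intensity objects apart from normal cells, then split normal cells into healthy, pyknosed or fragmented nuclei, and pyknosed cells into mitotic or apoptotic.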

[1] = 12 h, 1 µM, compound concentration 1 uM, replicate 1
[2] = 12 h, 1 µM, compound concentration 1 uM, replicate 2
[3] = 12 h, 10 µM, compound concentration 10 uM, replicate 1
[4] = 12 h, 10 µM, compound concentration 10 uM, replicate 2
[5] = 24 h, 1 µM, compound concentration 1 uM, replicate 1
[6] = 24 h, 1 µM, compound concentration 1 uM, replicate 2
[7] = 24 h, 10 µM, compound concentration 10 uM, replicate 1
[8] = 24 h, 10 µM, compound concentration 10 uM, replicate 2
[9] = 48 h, 1 µM, compound concentration 1 uM, replicate 1
[10] = 48 h, 1 µM, compound concentration 1 uM, replicate 2
[11] = 48 h, 10 µM, compound concentration 10 uM, replicate 1
[12] = 48 h, 10 µM, compound concentration 10 uM, replicate 2

SMILES: CN(C)c1ccnc2sc3c(=O)n(N4CCCCCC4)cnc3c12
- Population Apoptotic (%) [1]: 42%
- Population Fragmented Nuclei (%) [1]: 17%
- Population Healthy Nuclei (%) [1]: 64%
- Population Hoechst High Intensity Objects (%) [1]: 3%
- Population Membrane Permeable-Phenotype (%) [1]: 1%
- Population Mitochondria Different-Phenotype (%) [1]: 3%
- Population Mitotic Cells (%) [1]: 57%
- Population Normal (%) [1]: 96%
- Population Pyknosed Nuclei (%) [1]: 18%
- Population Tubulin-Different-Phenotype (%) [1]: 29%
- Total Cell Count [1]: 144
- Population Apoptotic (%) [2]: 30%
- Population Fragmented Nuclei (%) [2]: 28%
- Population Healthy Nuclei (%) [2]: 51%
- Population Hoechst High Intensity Objects (%) [2]: 6%
- Population Membrane Permeable-Phenotype (%) [2]: 10%
- Population Mitotic Cells (%) [2]: 70%
- Population Normal (%) [2]: 93%
- Population Pyknosed Nuclei (%) [2]: 19%
- Population Tubulin-Different-Phenotype (%) [2]: 44%
- Total Cell Count [2]: 162
- Population Apoptotic (%) [3]: 44%
- Population Fragmented Nuclei (%) [3]: 14%
- Population Healthy Nuclei (%) [3]: 58%
- Population Hoechst High Intensity Objects (%) [3]: 5%
- Population Membrane Permeable-Phenotype (%) [3]: 1%
- Population Mitochondria Different-Phenotype (%) [3]: 14%
- Population Mitotic Cells (%) [3]: 55%
- Population Normal (%) [3]: 94%
- Population Pyknosed Nuclei (%) [3]: 27%
- Population Tubulin-Different-Phenotype (%) [3]: 75%
- Total Cell Count [3]: 141
- Population Apoptotic (%) [4]: 49%
- Population Fragmented Nuclei (%) [4]: 31%
- Population Healthy Nuclei (%) [4]: 30%
- Population Hoechst High Intensity Objects (%) [4]: 7%
- Population Membrane Permeable-Phenotype (%) [4]: 12%
- Population Mitotic Cells (%) [4]: 50%
- Population Normal (%) [4]: 92%
- Population Pyknosed Nuclei (%) [4]: 38%
- Total Cell Count [4]: 145
- Population Apoptotic (%) [5]: 48%
- Population Fragmented Nuclei (%) [5]: 11%
- Population Healthy Nuclei (%) [5]: 67%
- Population Hoechst High Intensity Objects (%) [5]: 3%
- Population Membrane Permeable-Phenotype (%) [5]: 0%
- Population Mitochondria Different-Phenotype (%) [5]: 3%
- Population Mitotic Cells (%) [5]: 51%
- Population Normal (%) [5]: 96%
- Population Pyknosed Nuclei (%) [5]: 21%
- Population Tubulin-Different-Phenotype (%) [5]: 27%
- Total Cell Count [5]: 143
- Population Apoptotic (%) [6]: 50%
- Population Fragmented Nuclei (%) [6]: 24%
- Population Healthy Nuclei (%) [6]: 55%
- Population Hoechst High Intensity Objects (%) [6]: 2%
- Population Membrane Permeable-Phenotype (%) [6]: 10%
- Population Mitochondria Different-Phenotype (%) [6]: 2%
- Population Mitotic Cells (%) [6]: 50%
- Population Normal (%) [6]: 97%
- Population Pyknosed Nuclei (%) [6]: 19%
- Population Tubulin-Different-Phenotype (%) [6]: 49%
- Total Cell Count [6]: 146
- Population Apoptotic (%) [7]: 57%
- Population Fragmented Nuclei (%) [7]: 13%
- Population Healthy Nuclei (%) [7]: 58%
- Population Hoechst High Intensity Objects (%) [7]: 5%
- Population Membrane Permeable-Phenotype (%) [7]: 0%
- Population Mitochondria Different-Phenotype (%) [7]: 18%
- Population Mitotic Cells (%) [7]: 42%
- Population Normal (%) [7]: 94%
- Population Pyknosed Nuclei (%) [7]: 28%
- Population Tubulin-Different-Phenotype (%) [7]: 63%
- Total Cell Count [7]: 130
- Population Apoptotic (%) [8]: 30%
- Population Fragmented Nuclei (%) [8]: 35%
- Population Healthy Nuclei (%) [8]: 41%
- Population Hoechst High Intensity Objects (%) [8]: 8%
- Population Membrane Permeable-Phenotype (%) [8]: 22%
- Population Mitochondria Different-Phenotype (%) [8]: 24%
- Population Mitotic Cells (%) [8]: 69%
- Population Normal (%) [8]: 91%
- Population Pyknosed Nuclei (%) [8]: 22%
- Population Tubulin-Different-Phenotype (%) [8]: 85%
- Total Cell Count [8]: 128
- Population Apoptotic (%) [9]: 64%
- Population Fragmented Nuclei (%) [9]: 19%
- Population Healthy Nuclei (%) [9]: 70%
- Population Hoechst High Intensity Objects (%) [9]: 2%
- Population Membrane Permeable-Phenotype (%) [9]: 0%
- Population Mitochondria Different-Phenotype (%) [9]: 0%
- Population Mitotic Cells (%) [9]: 35%
- Population Normal (%) [9]: 97%
- Population Pyknosed Nuclei (%) [9]: 10%
- Population Tubulin-Different-Phenotype (%) [9]: 30%
- Total Cell Count [9]: 143
- Population Apoptotic (%) [10]: 36%
- Population Fragmented Nuclei (%) [10]: 36%
- Population Healthy Nuclei (%) [10]: 49%
- Population Hoechst High Intensity Objects (%) [10]: 3%
- Population Membrane Permeable-Phenotype (%) [10]: 6%
- Population Mitochondria Different-Phenotype (%) [10]: 2%
- Population Mitotic Cells (%) [10]: 63%
- Population Normal (%) [10]: 96%
- Population Pyknosed Nuclei (%) [10]: 14%
- Population Tubulin-Different-Phenotype (%) [10]: 41%
- Total Cell Count [10]: 157
- Population Apoptotic (%) [11]: 73%
- Population Fragmented Nuclei (%) [11]: 22%
- Population Healthy Nuclei (%) [11]: 47%
- Population Hoechst High Intensity Objects (%) [11]: 8%
- Population Membrane Permeable-Phenotype (%) [11]: 0%
- Population Mitochondria Different-Phenotype (%) [11]: 25%
- Population Mitotic Cells (%) [11]: 26%
- Population Normal (%) [11]: 91%
- Population Pyknosed Nuclei (%) [11]: 30%
- Population Tubulin-Different-Phenotype (%) [11]: 76%
- Total Cell Count [11]: 138
- Population Apoptotic (%) [12]: 50%
- Population Fragmented Nuclei (%) [12]: 47%
- Population Healthy Nuclei (%) [12]: 42%
- Population Hoechst High Intensity Objects (%) [12]: 6%
- Population Membrane Permeable-Phenotype (%) [12]: 19%
- Population Mitochondria Different-Phenotype (%) [12]: 13%
- Population Mitotic Cells (%) [12]: 50%
- Population Normal (%) [12]: 93%
- Population Pyknosed Nuclei (%) [12]: 9%
- Population Tubulin-Different-Phenotype (%) [12]: 86%
- Total Cell Count [12]: 131
